ChEMBL document CHEMBL5316274 (J Med Chem, 2023)
Active and inactive are the calls of the source. The calls are words filed in the database; no cut-off is given here.

Assays:
Mu-type opioid receptor [1] = target: T1, Mu-type opioid receptor (Mus musculus, UniProt P42866); assay: Binding affinity to mouse mu opioid receptor expressed in CHO cell membrane assessed as inhibition constant incubated for 1.5 hrs by competitive radioligand binding assay; format: cell membranes
[2] = target: Kappa-type opioid receptor (Mus musculus, UniProt P33534); assay: Binding affinity to mouse kappa opioid receptor expressed in CHO cell membrane assessed as inhibition constant incubated for 1.5 hrs by competitive radioligand binding assay; format: cell membranes
Mus musculus [3] = organism: Mus musculus; assay: Selectivity ratio, ratio of Ki for binding affinity to mouse kappa opioid receptor expressed in CHO cell membrane to Ki for binding affinity to mouse mu opioid receptor expressed in CHO cell membrane
[4] = Selectivity ratio, ratio of Ki for binding affinity to human delta opioid receptor expressed in CHO cell membrane to Ki for binding affinity to mouse mu opioid receptor expressed in CHO cell membrane
Mu-type opioid receptor [5] = target: T1, Mu-type opioid receptor; assay: Binding affinity to mouse mu opioid receptor expressed in CHO cell membrane assessed as [35S]GTPgammaS binding incubated for 1.5 hrs by liquid scintillation counter analysis; format: cell membranes
Procedure, shortened: (§1)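 MOR [35S]GTPγS functional assay in MOR-CHO membranes (Bmax about 2.5–4 pmol/mg). Efficacy is expressed as % of the maximal stimulation by full agonist DAMGO.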

[6] = target: Mu-type opioid receptor (Mus musculus) (UniProt P42866); assay: Binding affinity to mouse mu opioid receptor expressed in CHO cell membrane assessed as stimulation of [35S]-GTPgammaS binding by measuring maximal efficacy incubated for 1.5 hrs by scintillation spectroscopy analysis relative DAMGO; format: cell membranes; procedure, shortened: as §1
Mus musculus [7] = assay: Antinociceptive activity in Swiss Webster mouse assessed as inhibition of morphine induced latency to tail withdrawal at 10 mg/kg, sc preincubated for 5 mins followed by morphine addition and measured after 20 mins by warm water tail immersion assay; format: functional, organism-based; settings: time 25.0 min
Procedure, shortened: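 Male Swiss-Webster mice (n = 5). Compound is given s.c. at time 0 (10 mg/kg in the single-dose screen, a dose range for AD50), and morphine 10 mg/kg follows 5 min later. Tail flick is tested in 56 ± 0.1 °C water 20 min after morphine and scored as % MPE. Saline and morphine alone are the controls.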

SMILES	Ki (Mu-type opioid receptor [1])	Ki [2]	Ratio Ki (Mus musculus [3])	Ratio Ki [4]	EC50 (Mu-type opioid receptor [5])	Emax [6]	Activity (Mus musculus [7])	Emax ([6]; filed as modulator)
O=C(N[C@H]1CC[C@@]2(O)[C@H]3Cc4ccc(O)c5c4[C@@]2(CCN3CC2CC2)[C@H]1O5)c1cccc2cc(Cl)[nH]c12	0.65 nM	2.73 nM	4.2	2.8	1.82 nM	14.8%		
O=C(N[C@@H]1CC[C@@]2(O)[C@H]3Cc4ccc(O)c5c4[C@@]2(CCN3CC2CC2)[C@H]1O5)c1cccc2c(-c3ccccc3)c[nH]c12	1.46 nM	26.1 nM	17.9	33.8	1.78 nM	8.47%	inactive	
CC(C)c1c[nH]c2c(C(=O)N[C@H]3CC[C@@]4(O)[C@H]5Cc6ccc(O)c7c6[C@@]4(CCN5CC4CC4)[C@H]3O7)cccc12	2.78 nM	11 nM	4	9.3	2.48 nM	8.37%	inactive	
N#Cc1c[nH]c2c(C(=O)N[C@H]3CC[C@@]4(O)[C@H]5Cc6ccc(O)c7c6[C@@]4(CCN5CC4CC4)[C@H]3O7)cccc12	0.87 nM	5.46 nM		14	2.54 nM	11.4%	inactive	
CC(=O)Nc1c[nH]c2c(C(=O)N[C@H]3CC[C@@]4(O)[C@H]5Cc6ccc(O)c7c6[C@@]4(CCN5CC4CC4)[C@H]3O7)cccc12	0.23 nM	2.1 nM	9.4	23	1.48 nM	9.97%	inactive	
O=C(N[C@H]1CC[C@@]2(O)[C@H]3Cc4ccc(O)c5c4[C@@]2(CCN3CC2CC2)[C@H]1O5)c1cccc2cc(Br)[nH]c12	0.48 nM	1.5 nM	3.1	14		13.3%	Active	
O=C(N[C@H]1CC[C@@]2(O)[C@H]3Cc4ccc(O)c5c4[C@@]2(CCN3CC2CC2)[C@H]1O5)c1cccc2c(Br)c[nH]c12	0.93 nM	5.28 nM	5.7	20.6	2.46 nM	14.9%	inactive	
O=C(N[C@H]1CC[C@@]2(O)[C@H]3Cc4ccc(O)c5c4[C@@]2(CCN3CC2CC2)[C@H]1O5)c1cccc2c(C3CCCC3)c[nH]c12	2.66 nM	21.1 nM	7.9	10.6	2.05 nM	12.3%	inactive	
O=C(N[C@@H]1CC[C@@]2(O)[C@H]3Cc4ccc(O)c5c4[C@@]2(CCN3CC2CC2)[C@H]1O5)c1cccc2c(C3CCCC3)c[nH]c12	1.45 nM	10.8 nM	7.5	6.8		21.3%	inactive	
CC(=O)c1c[nH]c2c(C(=O)N[C@H]3CC[C@@]4(O)[C@H]5Cc6ccc(O)c7c6[C@@]4(CCN5CC4CC4)[C@H]3O7)cccc12	0.43 nM		14.9	25.4	5.21 nM	9.81%	inactive	
O=C(N[C@H]1CC[C@@]2(O)[C@H]3Cc4ccc(O)c5c4[C@@]2(CCN3CC2CC2)[C@H]1O5)c1cccc2cc(-c3ccccc3)[nH]c12	2.45 nM	6.42 nM	2.6		2.07 nM	7.44%	inactive	
O=C(N[C@@H]1CC[C@@]2(O)[C@H]3Cc4ccc(O)c5c4[C@@]2(CCN3CC2CC2)[C@H]1O5)c1cccc2c(Br)c[nH]c12	0.7 nM	1.08 nM	1.6	16.7	1.05 nM			70.4%
O=Cc1c[nH]c2c(C(=O)N[C@H]3CC[C@@]4(O)[C@H]5Cc6ccc(O)c7c6[C@@]4(CCN5CC4CC4)[C@H]3O7)cccc12	0.25 nM	2.82 nM	11.3	47.5	0.89 nM	8.24%	inactive	
O=C(N[C@@H]1CC[C@@]2(O)[C@H]3Cc4ccc(O)c5c4[C@@]2(CCN3CC2CC2)[C@H]1O5)c1cccc2cc(Cl)[nH]c12	0.63 nM	1.28 nM	2	3.8	1.4 nM	38.5%		
O=C(N[C@@H]1CC[C@@]2(O)[C@H]3Cc4ccc(O)c5c4[C@@]2(CCN3CC2CC2)[C@H]1O5)c1cccc2c(C3CCCCC3)c[nH]c12	5.57 nM	41.7 nM	7.5	11.5	20.8 nM	6.23%	inactive	
Cc1c[nH]c2c(C(=O)N[C@H]3CC[C@@]4(O)[C@H]5Cc6ccc(O)c7c6[C@@]4(CCN5CC4CC4)[C@H]3O7)cccc12	0.69 nM	4.2 nM	6.1	20.1	2.68 nM	15.7%	Active	
CC(C)c1c[nH]c2c(C(=O)N[C@@H]3CC[C@@]4(O)[C@H]5Cc6ccc(O)c7c6[C@@]4(CCN5CC4CC4)[C@H]3O7)cccc12	0.89 nM	0.98 nM	1.1	22.2	1.73 nM	36.2%	inactive	
Cc1cc2cccc(C(=O)N[C@@H]3CC[C@@]4(O)[C@H]5Cc6ccc(O)c7c6[C@@]4(CCN5CC4CC4)[C@H]3O7)c2[nH]1	0.31 nM	0.8 nM	2.6	51.1	1.51 nM	21.8%	inactive	
O=C(N[C@H]1CC[C@@]2(O)[C@H]3Cc4ccc(O)c5c4[C@@]2(CCN3CC2CC2)[C@H]1O5)c1cccc2c(Cl)c[nH]c12	0.98 nM	5.96 nM	6.1	37.9	3.67 nM	13.2%	inactive	
O=C(N[C@@H]1CC[C@@]2(O)[C@H]3Cc4ccc(O)c5c4[C@@]2(CCN3CC2CC2)[C@H]1O5)c1cccc2cc(Br)[nH]c12	0.35 nM	0.46 nM	1.3	8.8	0.88 nM	36.2%	inactive	
CC(=O)Nc1c[nH]c2c(C(=O)N[C@@H]3CC[C@@]4(O)[C@H]5Cc6ccc(O)c7c6[C@@]4(CCN5CC4CC4)[C@H]3O7)cccc12	0.27 nM	6.52 nM	24.4	116	0.88 nM	8.84%	inactive	
N#Cc1c[nH]c2c(C(=O)N[C@@H]3CC[C@@]4(O)[C@H]5Cc6ccc(O)c7c6[C@@]4(CCN5CC4CC4)[C@H]3O7)cccc12	0.38 nM	1 nM	2.7	67.4	3.07 nM	38.8%	inactive	
O=C(N[C@H]1CC[C@@]2(O)[C@H]3Cc4ccc(O)c5c4[C@@]2(CCN3CC2CC2)[C@H]1O5)c1cccc2c([N+](=O)[O-])c[nH]c12	1.07 nM	9.84 nM			2.32 nM	11.3%	inactive	
O=C(N[C@H]1CC[C@@]2(O)[C@H]3Cc4ccc(O)c5c4[C@@]2(CCN3CC2CC2)[C@H]1O5)c1cccc2c(-c3ccccc3)c[nH]c12	2.37 nM	13.4 nM	5.7	6.3	1.85 nM	5.57%	inactive	
O=Cc1c[nH]c2c(C(=O)N[C@@H]3CC[C@@]4(O)[C@H]5Cc6ccc(O)c7c6[C@@]4(CCN5CC4CC4)[C@H]3O7)cccc12	0.69 nM	4.03 nM	5.8	< 35.1	1.19 nM	21.3%	inactive	
CC(=O)c1c[nH]c2c(C(=O)N[C@@H]3CC[C@@]4(O)[C@H]5Cc6ccc(O)c7c6[C@@]4(CCN5CC4CC4)[C@H]3O7)cccc12	> 50 nM	15.6 nM			204 nM	10.9%	inactive	
N#Cc1cc2cccc(C(=O)N[C@H]3CC[C@@]4(O)[C@H]5Cc6ccc(O)c7c6[C@@]4(CCN5CC4CC4)[C@H]3O7)c2[nH]1	0.87 nM	7.1 nM	8.2		3.58 nM	14.4%	inactive	
N#Cc1cc2cccc(C(=O)N[C@@H]3CC[C@@]4(O)[C@H]5Cc6ccc(O)c7c6[C@@]4(CCN5CC4CC4)[C@H]3O7)c2[nH]1	0.73 nM	1.66 nM	2.3	16.5	3.78 nM	21.3%		
